Assay results: paper PMC4979564 (JCI insight, 2016)
pIC50: −log10 of the molar value.

Tests used:
CB1R [1] = target: T1, CB1R (Mus musculus, UniProt P47746); test: [35S]GTPγS-binding assay; type: biochemical; conditions: no agonist
[2] = Tissue distribution by LC-MS/MS after oral dosing; type: in vivo, mouse
[3] = Plasma ALT and AST after 28-day chronic oral administration; type: in vivo, mouse; conditions: for plasma ALT / plasma AST: 28-day chronic oral
How it was run: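 Mice received test compound by daily oral gavage. Blood was collected at sacrifice, and serum ALT and AST were measured on an automated clinical chemistry analyzer.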

Caco-2 = Caco-2 permeability assay; type: in vitro ADME
CB1R [4] = target: T1, CB1R; test: Brain CB1R occupancy by CB1R PET; type: in vivo; conditions: acute or chronic treatment, 3–30 mg/kg
anxiety-like behavior = test: Elevated plus-maze test; type: in vivo, mouse
CB1R [5] = target: T1, CB1R; test: Upper GI motility assay; type: in vivo
iNOS = iNOS (Mus musculus, UniProt P29477); type: cell-based; conditions: for concentration range of concentration-dependent inhibition of iNOS activity: extracts of RAW 264.7 macrophages treated with LPS + γ-interferon
How it was run: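 RAW 264.7 mouse macrophages (100,000 cells/well) primed 24 h with LPS (50 ng/ml) plus γ-interferon (10 ng/ml) to induce iNOS. Test compound was then added for 1 h. Activity was read with a fluorimetric cell-associated NOS detection kit per supplier's protocol. Diphenylene iodonium (1 mM) served as positive control. One-way ANOVA with Dunnett's test against LPS+γ-interferon control.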

recombinant bovine eNOS = recombinant bovine eNOS (Bos taurus, UniProt P29473); test: Radioisotopic eNOS activity assay; type: biochemical; conditions: recombinant eNOS enzyme
How it was run: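 Recombinant bovine eNOS was incubated with test compound. Activity was taken as the rate of conversion of [3H]L-arginine to [3H]L-citrulline, using a radioisotopic NOS assay kit per supplier's instructions. L-NNA (100 μM) served as positive control. One-way ANOVA with Dunnett's test.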

[6] = Pharmacokinetics in Sprague-Dawley rats; type: in vivo, rat
Pharmacokinetics in mice = type: in vivo, mouse; conditions: oral
[7] = Liver microsomal stability assay; type: in vitro ADME; conditions: mouse, rat, or human liver microsomes, 1 hour at 37°C
[8] = 2-strain Ames test for in vitro genotoxicity; conditions: up to 125 μg/ml
hERG = hERG (Homo sapiens, UniProt Q12809); test: hERG K+ current inhibition; type: biochemical; conditions: read-out: IC50 for inhibition of the K+ current mediated by hERG; in vitro
CB1R [9] = target: CB1R (Homo sapiens, UniProt P21554); test: Safety screen; type: binding; conditions: 1 μM
κ opioid receptor = test: Safety screen; type: binding; conditions: 1 μM
[10] = test system: BDL-induced liver fibrosis; test: Bile duct ligation; type: in vivo, mouse; conditions: for progression of established BDL-induced liver fibrosis: treatment started on day 6 after BDL; for gene expression of fibrosis markers collagen-1, Tgfβ1, αSma, Timp1: wild-type mice with BDL
[11] = test system: CCl4-induced liver fibrosis; test: CCl4-induced liver fibrosis; type: in vivo, mouse; conditions: 3 mg/kg/d for 4 weeks with CCl4 twice weekly
CB2R = conditions: binding, CHO-K1 membranes

T1 sequence (P47746 whole entry): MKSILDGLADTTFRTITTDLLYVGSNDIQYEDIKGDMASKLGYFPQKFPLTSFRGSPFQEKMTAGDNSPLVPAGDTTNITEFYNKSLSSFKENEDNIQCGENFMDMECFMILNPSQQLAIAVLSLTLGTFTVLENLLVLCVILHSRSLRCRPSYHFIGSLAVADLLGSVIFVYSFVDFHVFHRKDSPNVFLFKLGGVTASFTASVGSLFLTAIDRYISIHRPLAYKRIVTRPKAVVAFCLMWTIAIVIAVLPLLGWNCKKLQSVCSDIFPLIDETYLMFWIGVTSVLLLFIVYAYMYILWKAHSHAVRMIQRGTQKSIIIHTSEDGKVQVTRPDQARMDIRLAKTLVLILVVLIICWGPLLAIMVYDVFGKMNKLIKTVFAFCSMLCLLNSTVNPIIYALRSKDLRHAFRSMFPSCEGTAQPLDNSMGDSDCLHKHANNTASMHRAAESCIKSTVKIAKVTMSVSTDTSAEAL
Chain of hERG (Q12809 whole entry): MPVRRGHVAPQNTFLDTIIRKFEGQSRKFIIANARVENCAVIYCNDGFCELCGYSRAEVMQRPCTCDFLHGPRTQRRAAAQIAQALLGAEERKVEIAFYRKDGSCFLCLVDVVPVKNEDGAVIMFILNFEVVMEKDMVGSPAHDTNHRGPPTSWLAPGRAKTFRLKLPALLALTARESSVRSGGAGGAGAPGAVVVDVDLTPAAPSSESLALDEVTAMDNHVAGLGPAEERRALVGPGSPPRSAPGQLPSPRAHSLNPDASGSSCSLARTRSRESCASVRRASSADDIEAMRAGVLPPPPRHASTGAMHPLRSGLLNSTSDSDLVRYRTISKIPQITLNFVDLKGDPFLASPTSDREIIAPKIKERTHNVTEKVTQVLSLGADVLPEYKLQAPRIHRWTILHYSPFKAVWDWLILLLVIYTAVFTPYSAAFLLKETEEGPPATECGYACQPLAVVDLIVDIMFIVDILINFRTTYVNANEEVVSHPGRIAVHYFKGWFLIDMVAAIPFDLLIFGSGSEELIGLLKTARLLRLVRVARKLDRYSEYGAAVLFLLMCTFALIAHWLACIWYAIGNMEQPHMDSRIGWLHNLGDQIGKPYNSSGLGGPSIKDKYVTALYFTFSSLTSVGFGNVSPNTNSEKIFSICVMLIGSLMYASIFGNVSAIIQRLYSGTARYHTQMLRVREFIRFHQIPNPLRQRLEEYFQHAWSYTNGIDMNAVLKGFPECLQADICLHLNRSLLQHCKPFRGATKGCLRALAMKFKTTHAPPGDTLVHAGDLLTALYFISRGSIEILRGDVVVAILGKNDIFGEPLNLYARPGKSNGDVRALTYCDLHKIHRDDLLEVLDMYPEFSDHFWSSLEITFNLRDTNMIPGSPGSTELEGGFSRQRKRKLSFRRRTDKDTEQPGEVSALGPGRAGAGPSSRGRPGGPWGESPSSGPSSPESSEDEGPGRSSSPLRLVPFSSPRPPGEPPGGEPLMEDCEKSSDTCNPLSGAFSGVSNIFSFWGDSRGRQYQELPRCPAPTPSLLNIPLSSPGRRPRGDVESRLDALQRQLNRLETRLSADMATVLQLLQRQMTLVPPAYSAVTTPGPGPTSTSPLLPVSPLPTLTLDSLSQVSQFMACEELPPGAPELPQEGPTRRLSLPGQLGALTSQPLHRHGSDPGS
Chain of CB1R (Homo sapiens, UniProt P21554) (P21554 whole entry): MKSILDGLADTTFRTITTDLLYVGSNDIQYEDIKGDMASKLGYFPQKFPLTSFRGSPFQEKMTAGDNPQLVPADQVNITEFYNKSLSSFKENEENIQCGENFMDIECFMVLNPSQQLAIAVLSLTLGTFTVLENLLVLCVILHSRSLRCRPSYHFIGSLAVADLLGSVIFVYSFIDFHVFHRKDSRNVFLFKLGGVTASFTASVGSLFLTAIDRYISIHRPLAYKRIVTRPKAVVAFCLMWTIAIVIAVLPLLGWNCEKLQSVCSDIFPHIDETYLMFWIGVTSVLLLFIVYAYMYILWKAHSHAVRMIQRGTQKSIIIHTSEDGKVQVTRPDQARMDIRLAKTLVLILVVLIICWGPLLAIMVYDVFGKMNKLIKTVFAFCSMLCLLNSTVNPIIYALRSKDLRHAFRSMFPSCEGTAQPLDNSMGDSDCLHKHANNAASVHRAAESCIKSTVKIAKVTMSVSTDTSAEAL

In the case of `C/C(N)=N\C(=N/S(=O)(=O)c1ccc(C(F)(F)F)cc1)N1C[C@H](c2ccccc2)C(c2ccc(Cl)cc2)=N1` [MRI-1867], the “GTPγS binding in the absence of an agonist (inverse agonism)” value (CB1R [1]) was “concentration-dependent decreases in GTPγS binding”, the “unbound drug concentrations in the brain” value ([2]; 10 times higher dose (30 mg/kg), acute or chronic oral, 1 hour after dose) was 0.9 to 1.2 nM and the “brain/plasma Cmax ratio” value ([2]; acute or 28-day chronic oral administration, 3 mg/kg) was ~ 3%. For the same compound, the “brain concentration of unbound drug” value ([2]; acute or chronic oral dosing, 3 mg/kg, 1 hour after dose) was 0.2 to 0.3 nM, the “brain penetrance and brain CB1R occupancy in mdr1α−/− mice” value ([2]; mdr1α−/− mice) was “marked increase” and the “accumulation in the liver” value ([2]; oral dosing) was “accumulated highly in the liver”. For the same compound, the hepatotoxicity ([3]; 28-day chronic oral doses of 3 or 30 mg/kg) was “no hepatotoxicity”, the “plasma ALT” value ([3]; 3 mg/kg) was 31.8 ± 4.8 U/l and the “plasma AST” value ([3]; 3 mg/kg) was 44.0 ± 6.1 U/l. The “plasma ALT” value ([3]; 30 mg/kg) was 26.2 ± 3.4 U/l, the “plasma AST” value ([3]; 30 mg/kg) was 36.2 ± 1.2 U/l and the efflux ratio (Caco-2) was 2.5. The “displacement of a CB1R PET ligand in brain” value (CB1R [4]) was “failed to cause significant displacement”, the “anxiety-like behavior in the elevated plus maze” value (anxiety-like behavior; doses up to 30 mg/kg) was “did not induce anxiety-like behavior” and the “reversal of inhibition of upper GI motility caused by CB1R agonist arachidonoyl 2-chloroethylamide” value (CB1R [5]; 10 mg/kg agonist) was “dose-dependently reversed”. The “upper GI motility (inverse agonism)” value (CB1R [5]; oral doses of 3–10 mg/kg, control mice, no effect in CBr1−/− mice) was “significantly increased upper GI motility”, the “concentration range of concentration-dependent inhibition of iNOS activity” value (iNOS) was 1 to 10 µM and the “effect on eNOS activity” value (recombinant bovine eNOS) was “unaffected”. The oral bioavailability ([6]; AUC oral gavage versus intravenous, 3 mg/kg, Sprague-Dawley rats) was 81%, the “Plasma t1/2” value ([6]; oral, rats) was ~ 4 hours and the “Plasma t1/2” value (Pharmacokinetics in mice) was ~ 4 hours. The compound remaining unmetabolized [7] was 46%–62%, the Ames test genotoxicity [8] was “negative” and the pIC50 (hERG) was 5.29. For the same compound, the “displacement at CB1R” value (CB1R [9]) was 93%, the “displacement at κ opioid receptor” value (κ opioid receptor) was 61% and the “BDL-induced increase in hepatic iNOS gene expression” value ([10]; 3 mg/kg/d oral) was “completely prevented”. The “BDL-induced increase in hepatic iNOS protein (immunostaining)” value ([10]; 3 mg/kg/d oral) was “completely prevented”, the “BDL-induced increase in iNOS function (hepatic iNOS enzyme activity, protein nitrosylation)” value ([10]; 3 mg/kg/d oral) was “completely prevented” and the “macrophage infiltration, hepatocyte apoptosis and elevated Ccl2 after BDL” value ([10]; 3 mg/kg/d oral) was “more effectively suppressed”. For the same compound, the “BDL-induced fibrosis in cnr1−/− mice” value ([10]; cnr1−/− mice, 3 mg/kg/d oral) was “further attenuated”, the “progression of established BDL-induced liver fibrosis” value ([10]; 3 mg/kg/d oral) was “completely arrest the progression” and the “gene expression of fibrosis markers collagen-1, Tgfβ1, αSma, Timp1” value ([10]; 3 mg/kg/d oral) was “significantly reduced”. For the same compound, the BDL-induced ductular proliferation ([10]; wild-type mice, 3 mg/kg/d oral) was “attenuated significantly more effectively”, the “CCl4-induced fibrosis (Sirius red, Hyp content, fibrogenic gene expression, iNOS protein)” value [11] was “attenuated significantly more” and the “selectivity for CB1R over CB2R” value (CB2R) was > 500 fold.

With `CC(=N)NCc1cccc(CN)c1` [1400W, reference compound] the “progression of established BDL-induced liver fibrosis” value ([10]; 10 mg/kg daily) was “attenuated fibrosis to the same extent as rimonabant”.

With `Cc1c(C(=O)NN2CCCCC2)nn(-c2ccc(Cl)cc2Cl)c1-c1ccc(Cl)cc1` [rimonabant, reference compound] the “anxiety-like behavior in the elevated plus maze” value (anxiety-like behavior; 3 mg/kg) was “caused pronounced anxiety”, the “inhibition of iNOS activity” value (iNOS; up to 100 μM) was “did not inhibit iNOS” and the “effect on eNOS activity” value (recombinant bovine eNOS) was “Lack of effect”. For the same compound, the “BDL-induced increase in hepatic iNOS gene expression” value ([10]; 3 mg/kg/d oral) was “only partially reduced”, the “BDL-induced increase in hepatic iNOS protein (immunostaining)” value ([10]; 3 mg/kg/d oral) was “did not affect” and the “BDL-induced increase in iNOS function (hepatic iNOS enzyme activity, protein nitrosylation)” value ([10]; 3 mg/kg/d oral) was “no significant effect”. The “gene expression of fibrosis markers collagen-1, Tgfβ1, αSma, Timp1” value ([10]; 3 mg/kg/d oral) was “significantly reduced”.

For `CC(=N)N` [acetamidine], the “concentration range of concentration-dependent inhibition of iNOS activity” value (iNOS) was 1 to 10 µM and the “effect on eNOS activity” value (recombinant bovine eNOS) was “unaffected”.
